According to ChEMBL document CHEMBL1671686, “Carbapenem-resistant KPC-2-producing Escherichia coli in a Tel Aviv Medical Center, 2005 to 2008” (2010):
Converted amounts (≈) assume the structure as drawn.

Assays:
Format in all cases: functional
Escherichia coli [1] = assay: Antimicrobial activity against Escherichia coli isolate 157 expressing beta-lactamase KPC2, CTX-M-15, TEM and PFGE cluster 3 isolated from urine of patient by agar dilution method; settings: isolate 157, Urine
How it was run: (§1)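 Clinical carbapenem-resistant E. coli isolates collected Feb 2005–Oct 2008. Carbapenem MICs determined by agar dilution following CLSI protocols.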

Escherichia coli [2] = assay: Antimicrobial activity against Escherichia coli isolate 157T expressing beta-lactamase KPC2 and PFGE cluster 3 isolated from urine of patient by agar dilution method
How it was run: (§2)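 Transformant strains. Plasmids purified from the clinical isolates were electroporated into E. coli DH10B. Transformants were selected on LB agar with 100 μg/ml ampicillin, and colonies were PCR-screened for blaKPC before susceptibility testing.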

Escherichia coli [3] = assay: Antimicrobial activity against Escherichia coli isolate 329 expressing beta-lactamase KPC2, CTX-M-2, TEM and PFGE cluster 2 isolated from blood of patient by agar dilution method
How it was run: (§3)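 Clinical carbapenem-resistant E. coli isolates from the hospital, February 2005 to October 2008. Carbapenem MICs were determined by agar dilution following CLSI protocols.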

Escherichia coli [4] = assay: Antimicrobial activity against Escherichia coli isolate 329T expressing beta-lactamase KPC2 and PFGE cluster 2 isolated from blood of patient by agar dilution method; how it was run: as §2
Escherichia coli [5] = assay: Antimicrobial activity against Escherichia coli isolate 339 expressing beta-lactamase KPC2, TEM and PFGE cluster 5 isolated from peritoneal fluid of patient by agar dilution method; how it was run: as §3
Escherichia coli [6] = assay: Antimicrobial activity against Escherichia coli isolate 339T expressing beta-lactamase KPC2 and PFGE cluster 5 isolated from peritoneal fluid of patient by agar dilution method; how it was run: as §2
Escherichia coli [7] = assay: Antimicrobial activity against Escherichia coli isolate 360 expressing beta-lactamase KPC2, CTX-M-15, OXA-9, TEM and PFGE cluster 1 isolated from urine of patient by agar dilution method; settings: isolate 360, Urine; how it was run: as §1
Escherichia coli [8] = assay: Antimicrobial activity against Escherichia coli isolate 360T expressing beta-lactamase KPC2, OXA-9 and PFGE cluster 1 isolated from urine of patient by agar dilution method; how it was run: as §2
Escherichia coli [9] = assay: Antimicrobial activity against Escherichia coli isolate 386 expressing beta-lactamase KPC2, CTX-M-15, OXA-9, TEM and PFGE cluster 1 isolated from wound of patient by agar dilution method; how it was run: as §1
Escherichia coli [10] = assay: Antimicrobial activity against Escherichia coli isolate 386T expressing beta-lactamase KPC2, OXA-9 and PFGE cluster 1 isolated from wound of patient by agar dilution method; how it was run: as §2
Escherichia coli [11] = assay: Antimicrobial activity against Escherichia coli isolate 540 expressing beta-lactamase KPC2, TEM and PFGE cluster 4 isolated from synovial fluid of patient by agar dilution method; how it was run: as §3
Escherichia coli [12] = assay: Antimicrobial activity against Escherichia coli isolate 543 expressing beta-lactamase KPC2, CTX-M-15, TEM and PFGE cluster 4 isolated from synovial fluid of patient by agar dilution method; how it was run: as §3
Escherichia coli [13] = assay: Antimicrobial activity against Escherichia coli isolate 543T expressing beta-lactamase KPC2 and PFGE cluster 4 isolated from synovial fluid of patient by agar dilution method; how it was run: as §2
Escherichia coli [14] = assay: Antimicrobial activity against Escherichia coli isolate 544 expressing beta-lactamase KPC2, TEM and PFGE cluster 4 isolated from abscess of patient by agar dilution method; how it was run: as §3
Escherichia coli [15] = assay: Antimicrobial activity against Escherichia coli isolate 547 expressing beta-lactamase KPC2, TEM and PFGE cluster 4 isolated from blood of patient by agar dilution method; how it was run: as §1
Escherichia coli [16] = assay: Antimicrobial activity against Escherichia coli isolate 547T expressing beta-lactamase KPC2 and PFGE cluster 4 isolated from blood of patient by agar dilution method; how it was run: as §2
Escherichia coli [17] = assay: Antimicrobial activity against Escherichia coli isolate 1679 expressing beta-lactamase KPC2, SHV-12, TEM and PFGE cluster 6 isolated from peritoneal fluid of patient by agar dilution method; how it was run: as §3
Escherichia coli [18] = assay: Antimicrobial activity against Escherichia coli isolate 1679T expressing beta-lactamase KPC2, TEM and PFGE cluster 6 isolated from peritoneal fluid of patient by agar dilution method; how it was run: as §2
Escherichia coli [19] = assay: Antimicrobial activity against Escherichia coli DH10B by Etest; settings: K-12 DH10B

`C[C@@H](O)[C@H]1C(=O)N2C(C(=O)O)=C(S[C@@H]3CN[C@H](C(=O)Nc4cccc(C(=O)O)c4)C3)[C@H](C)[C@H]12` gave an MIC (Escherichia coli [1]) of 8 µg/mL (≈ 16.8 µM), an MIC (Escherichia coli [2]) of 4 µg/mL (≈ 8.41 µM) and an MIC (Escherichia coli [3]) of 32 µg/mL (≈ 67.3 µM). It also gave an MIC (Escherichia coli [4]) of 4 µg/mL (≈ 8.41 µM), an MIC (Escherichia coli [5]) of 16 µg/mL (≈ 33.6 µM) and an MIC (Escherichia coli [6]) of 4 µg/mL (≈ 8.41 µM). It also gave an MIC (Escherichia coli [7]) of 8 µg/mL (≈ 16.8 µM), an MIC (Escherichia coli [8]) of 1 µg/mL (≈ 2.1 µM) and an MIC (Escherichia coli [9]) of 8 µg/mL (≈ 16.8 µM). It also gave an MIC (Escherichia coli [10]) of 1 µg/mL (≈ 2.1 µM), an MIC (Escherichia coli [11]) of 16 µg/mL (≈ 33.6 µM) and an MIC (Escherichia coli [12]) of 16 µg/mL (≈ 33.6 µM). It also gave an MIC (Escherichia coli [13]) of 2 µg/mL (≈ 4.21 µM), an MIC (Escherichia coli [14]) of 16 µg/mL (≈ 33.6 µM) and an MIC (Escherichia coli [15]) of 8 µg/mL (≈ 16.8 µM). The MIC (Escherichia coli [16]) was 0.25 µg/mL (≈ 0.526 µM), the MIC (Escherichia coli [17]) was 32 µg/mL (≈ 67.3 µM) and the MIC (Escherichia coli [18]) was 1 µg/mL (≈ 2.1 µM). It also gave an MIC (Escherichia coli [19]) of 0.023 µg/mL (≈ 0.0484 µM).

In the case of `C[C@@H](O)[C@H]1C(=O)N2C(C(=O)O)=C(S[C@@H]3CN[C@H](CNS(N)(=O)=O)C3)[C@H](C)[C@H]12` [DORIPENEM], the MIC (Escherichia coli [1]) is reported as 2 µg/mL (≈ 4.76 µM), the MIC (Escherichia coli [2]) is reported as 1 µg/mL (≈ 2.38 µM) and the MIC (Escherichia coli [3]) is reported as 4 µg/mL (≈ 9.51 µM). For the same compound, the MIC (Escherichia coli [4]) was 1 µg/mL (≈ 2.38 µM), the MIC (Escherichia coli [5]) was 1 µg/mL (≈ 2.38 µM) and the MIC (Escherichia coli [6]) was 0.5 µg/mL (≈ 1.19 µM). For the same compound, the MIC (Escherichia coli [7]) was 1 µg/mL (≈ 2.38 µM), the MIC (Escherichia coli [8]) was < 0.5 µg/mL and the MIC (Escherichia coli [9]) was 1 µg/mL (≈ 2.38 µM). For the same compound, the MIC (Escherichia coli [10]) was < 0.5 µg/mL, the MIC (Escherichia coli [11]) was 1 µg/mL (≈ 2.38 µM) and the MIC (Escherichia coli [12]) was 2 µg/mL (≈ 4.76 µM). For the same compound, the MIC (Escherichia coli [13]) was < 0.5 µg/mL, the MIC (Escherichia coli [14]) was 1 µg/mL (≈ 2.38 µM) and the MIC (Escherichia coli [15]) was < 0.5 µg/mL. For the same compound, the MIC (Escherichia coli [16]) was < 0.5 µg/mL, the MIC (Escherichia coli [17]) was 8 µg/mL (≈ 19 µM) and the MIC (Escherichia coli [18]) was 0.5 µg/mL (≈ 1.19 µM). For the same compound, the MIC (Escherichia coli [19]) was < 0.5 µg/mL.
